ChEMBL document CHEMBL1121382, “Inhibitors of polyamine biosynthesis. 8. Irreversible inhibition of mammalian S-adenosyl-L-methionine decarboxylase by substrate analogues” (J Med Chem, 1980)

T1: S-adenosylmethionine decarboxylase proenzyme (Rattus norvegicus) (UniProt P17708)
T1 sequence (whole entry): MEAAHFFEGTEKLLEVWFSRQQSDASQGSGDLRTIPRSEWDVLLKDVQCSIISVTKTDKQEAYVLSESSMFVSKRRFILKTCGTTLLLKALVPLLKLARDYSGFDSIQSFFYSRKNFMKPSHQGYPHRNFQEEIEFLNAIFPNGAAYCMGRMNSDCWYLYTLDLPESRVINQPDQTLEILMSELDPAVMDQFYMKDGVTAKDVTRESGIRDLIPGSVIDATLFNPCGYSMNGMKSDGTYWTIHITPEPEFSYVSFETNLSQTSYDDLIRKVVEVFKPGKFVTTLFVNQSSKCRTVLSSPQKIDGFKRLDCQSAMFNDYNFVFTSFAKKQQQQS

T2: S-adenosylmethionine decarboxylase proenzyme (Rattus norvegicus, UniProt P17708)
T2 sequence (P17708 whole entry): T1 sequence (whole entry)

B1: S-adenosylmethionine decarboxylase proenzyme (Rattus norvegicus), P17708 (protein)
chain: T1 sequence (whole entry)

How the values were obtained:
[1] = target: T1, S-adenosylmethionine decarboxylase proenzyme (Rattus norvegicus); assay: Tested for S-adenosyl-L-methionine decarboxylase activity recovered after 80 min of 0.2 nM compound in incubation media; format: functional; conditions: in the assay text read “0.2 mM” for “0.2 nM”
Summary of the method: (§1)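 Partially purified rat liver AdoMetDC (ammonium sulfate, then MGBG-Sepharose) preincubated at 37 °C, pH 7.0, with BSA and 0.2 mM inhibitor, no reductant. Aliquots removed at 40 or 80 min, then assayed 30 min at 37 °C in phosphate pH 7.0 with 2.5 mM putrescine, DTT and 0.2 mM [1-14C]AdoMet. Released 14CO2 trapped and counted; activity given as % of buffer-only control at the same time.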

[2] = target: T1, S-adenosylmethionine decarboxylase proenzyme (Rattus norvegicus); assay: Tested for S-adenosyl-L-methionine decarboxylase activity recovered after 40 min of 0.2 nM compound in incubation media; format: functional; conditions: in the assay text read “0.2 mM” for “0.2 nM”; summary of the method: as §1
[3] = target: T2, S-adenosylmethionine decarboxylase proenzyme; assay: Tested for inhibition against S-adenosyl-L-methionine decarboxylase from rat liver
Summary of the method: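 Partially purified rat liver enzyme; 0.1 M sodium phosphate pH 7.0, 2.5 mM DTT, 2.5 mM putrescine; S-[1-14C]adenosyl-L-methionine at 2.0 × 10⁻⁶ to 1.60 × 10⁻⁴ M; inhibitor 6.25 × 10⁻⁵, 1.25 × 10⁻⁴, 2.50 × 10⁻⁴ M; 30 min, 37 °C; released 14CO2 trapped in ethanolamine and counted, blank-corrected; apparent Ki from short incubations.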

[4] = target: T1, S-adenosylmethionine decarboxylase proenzyme (Rattus norvegicus); assay: Tested for S-adenosyl-L-methionine decarboxylase activity recovered after 80 min of 0.4 mM compound in incubation media
[5] = target: T1, S-adenosylmethionine decarboxylase proenzyme (Rattus norvegicus); assay: Tested for S-adenosyl-L-methionine decarboxylase activity recovered after 40 min of 0.4 mM compound in incubation media
[6] = target: T1, S-adenosylmethionine decarboxylase proenzyme (Rattus norvegicus); assay: Tested for S-adenosyl-L-methionine decarboxylase activity recovered after 40 min of 0.2 mM + 1 mM NaBH3CN compound in incubation media
[7] = target: T1, S-adenosylmethionine decarboxylase proenzyme (Rattus norvegicus); assay: Tested for S-adenosyl-L-methionine decarboxylase activity recovered after 40 min of 0.2 mM compound in incubation media; format: functional
Summary of the method: (§2)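 Rat liver enzyme (105000g supernatant from livers of male Sprague-Dawley rats, ammonium sulfate 35–65% cut, methylglyoxal bis(guanylhydrazone)-Sepharose eluate) preincubated at 37 °C, pH 7.0, with 0.3 mg BSA, inhibitor 0, 0.2 or 0.4 mM, ±1.0 mM sodium cyanoborohydride. Aliquots taken at 0, 40, 80 min; activity assayed at 0.2 mM substrate; expressed as % of no-addition control.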

[8] = target: T1, S-adenosylmethionine decarboxylase proenzyme (Rattus norvegicus); assay: Tested for S-adenosyl-L-methionine decarboxylase activity recovered after 40 min of 0.2 mM + 1 mM NaBH3CN compound in incubation media; format: functional; summary of the method: as §2
[9] = target: T1, S-adenosylmethionine decarboxylase proenzyme (Rattus norvegicus); assay: Tested for S-adenosyl-L-methionine decarboxylase activity recovered after 40 min of 0.4 mM compound in incubation media; format: functional; summary of the method: as §2
[10] = target: T1, S-adenosylmethionine decarboxylase proenzyme (Rattus norvegicus); assay: Tested for S-adenosyl-L-methionine decarboxylase activity recovered after 80 min of 0.4 mM compound in incubation media; format: functional; summary of the method: as §2
[11] = target: T1, S-adenosylmethionine decarboxylase proenzyme (Rattus norvegicus); assay: Tested for S-adenosyl-L-methionine decarboxylase activity recovered after 80 min of 0.2 mM compound in incubation media; format: functional; summary of the method: as §2
[12] = substrate: C[S+](CC[C@H](N)C(=O)[O-])C[C@H]1O[C@@H](n2cnc3c(N)ncnc32)[C@H](O)[C@@H]1O

Molecule	Activity [1] [%]	Activity [2] [%]	Ki [3] [µM]	Activity [4] [%]	Activity [5] [%]	Activity [6] [%]	Activity [7] [%]	Activity [8] [%]	Activity [9] [%]	Activity [10] [%]	Activity [11] [%]	Km [12] [µM]
CN(CCCN)C[C@H]1O[C@@H](n2cnc3c(N)ncnc32)[C@H](O)[C@@H]1O	97	95	110	97	93	94	–	–	–	–	–	–
C[S+](CCC(C)(N)C(=O)O)C[C@H]1O[C@@H](n2cnc3c(N)ncnc32)[C@H](O)[C@@H]1O (some centres undefined)	–	–	180	–	–	–	89	50	77	62	81	–
CC(N)CC[S+](C)C[C@H]1O[C@@H](n2cnc3c(N)ncnc32)[C@H](O)[C@@H]1O (some centres undefined)	66	75	120	42	65	21	–	–	–	–	–	–
B1	–	–	–	–	–	–	–	–	–	–	–	51.4
